Converted amounts (≈) assume the structure as drawn.
How the values were obtained:
Staphylococcus aureus [1] = test: Antibacterial activity against methicillin-resistant Staphylococcus aureus NR10186 measured after 16 to 18 hrs; format: functional; details: time 16-18 hrs
Procedure, shortened: (§1)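 Broth microdilution MIC. Strains grown on MHA; a single colony was grown overnight in CA-MHB at 37 °C with shaking for 18–24 h. Cultures were diluted by OD600 to ~10⁶ cfu/mL and exposed to compound at […]. Plates were incubated at 37 °C for 16-18 h. MIC = lowest concentration with no visible growth. Levofloxacin was the reference. Three independent runs, each in duplicate.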

Staphylococcus aureus [2] = test: Antibacterial activity against methicillin-resistant Staphylococcus aureus NR10129 measured after 16 to 18 hrs; format: functional; details: time 16-18 hrs; procedure, shortened: as §1
[3] = system: Mycobacteroides abscessus; test: Antimycobacterial activity against Mycobacterium abscessus ATCC 19977 by broth microdilution method; format: functional
Procedure, shortened: (§2)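 Broth microdilution MIC in Middlebrook 7H9 with 10% ADC-Tween-80 (BSA, dextrose, 0.2% glycerol, 0.05% Tween-80). Inoculum ~10⁶ cfu/mL set by OD600. Compounds were twofold serially diluted, 0.0064–0.00005 g/100 mL (DMSO stocks). Presto blue resazurin dye was used as read-out. MIC = lowest concentration inhibiting visible growth. Triplicate runs, each in duplicate.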

Staphylococcus aureus [4] = test: Antibacterial activity against vancomycin-resistant Staphylococcus aureus VRS1 measured after 16 to 18 hrs; format: functional; details: time 16-18 hrs; procedure, shortened: as §1
Staphylococcus aureus [5] = test: Antibacterial activity against methicillin-resistant Staphylococcus aureus NR100 measured after 16 to 18 hrs; format: functional; details: time 16-18 hrs; procedure, shortened: as §1
[6] = Selectivity index, ratio of CC50 for cytotoxicity against African green monkey Vero cells to MIC for antibacterial activity against Staphylococcus aureus ATCC 29213; format: toxicity, cell-based; details: read-out: Selectivity Index
Procedure, shortened: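 SI = Vero CC50 (MTT, 72 h) divided by MIC against S. aureus ATCC 29213 (CA-MHB broth microdilution, 16-18 h, 37 °C).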

[7] = system: Mycolicibacterium fortuitum; test: Antimycobacterial activity against Mycobacterium fortuitum ATCC 6841 by broth microdilution method; format: functional; procedure, shortened: as §2
Acinetobacter baumannii = test: Antibacterial activity against Acinetobacter baumannii BAA1605 measured after 16 to 18 hrs; format: functional; details: time 16-18 hrs; procedure, shortened: as §1
Staphylococcus aureus [8] = test: Antibacterial activity against methicillin-resistant Staphylococcus aureus NR10191 measured after 16 to 18 hrs; format: functional; details: time 16-18 hrs; procedure, shortened: as §1
Escherichia coli = test: Antibacterial activity against Escherichia coli ATCC 25922 measured after 16 to 18 hrs; format: functional; details: time 16-18 hrs; procedure, shortened: as §1
Staphylococcus aureus [9] = test: Antibacterial activity against vancomycin-resistant Staphylococcus aureus VRS12 measured after 16 to 18 hrs; format: functional; details: time 16-18 hrs; procedure, shortened: as §1
[10] = Cytotoxicity against African green monkey Vero cells assessed as reduction in cell viability measured after 72 hrs by MTT assay; format: cell-based; details: chlorocebus sabaeus
Procedure, shortened: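 Vero cells (ATCC CCL-81), ~10³ cells/well, held 24 h at 37 °C in 5% CO₂. Compound at 100–5 mg/L for 72 h. MTT was added for 4 h, formazan dissolved in DMSO, OD read at 540 nm. CC50 = concentration giving 50% viability reduction. Doxorubicin was the positive control. Triplicate.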

Mycobacteroides chelonae = test: Antimycobacterial activity against Mycobacterium chelonae ATCC 35752 by broth microdilution method; format: functional; procedure, shortened: as §2
Staphylococcus aureus [11] = test: Antibacterial activity against vancomycin-resistant Staphylococcus aureus VRS4 measured after 16 to 18 hrs; format: functional; details: time 16-18 hrs; procedure, shortened: as §1
Staphylococcus aureus [12] = test: Antibacterial activity against methicillin-resistant Staphylococcus aureus NR10193 measured after 16 to 18 hrs; format: functional; details: time 16-18 hrs; procedure, shortened: as §1
Pseudomonas aeruginosa = test: Antibacterial activity against Pseudomonas aeruginosa ATCC 27853 measured after 16 to 18 hrs; format: functional; details: time 16-18 hrs; procedure, shortened: as §1
Staphylococcus aureus [13] = test: Antibacterial activity against methicillin-resistant Staphylococcus aureus NR10198 measured after 16 to 18 hrs; format: functional; details: time 16-18 hrs; procedure, shortened: as §1
Klebsiella pneumoniae = test: Antibacterial activity against Klebsiella pneumoniae BAA-1705 measured after 16 to 18 hrs; format: functional; details: ATCC BAA-1705, time 16-18 hrs; procedure, shortened: as §1
Staphylococcus aureus [14] = test: Antibacterial activity against methicillin-resistant Staphylococcus aureus NR10194 measured after 16 to 18 hrs; format: functional; details: time 16-18 hrs; procedure, shortened: as §1
Staphylococcus aureus [15] = test: Antibacterial activity against methicillin-resistant Staphylococcus aureus NR10192 measured after 16 to 18 hrs; format: functional; details: time 16-18 hrs; procedure, shortened: as §1
[16] = system: Mycobacterium tuberculosis; test: Antitubercular activity against Mycobacterium tuberculosis H37Rv ATCC 27294 measured after 7 days by broth microdilution method; format: functional; details: H37Rv ATCC 27294, 168 h, time 7 day
Procedure, shortened: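 H37Rv in Middlebrook 7H9 with 10% ADC, 0.2% glycerol, 0.05% Tween-80. Inoculum ~10⁶ cfu/mL set by OD600. Twofold serial dilutions, 0.0064–0.00005 g/100 mL. Incubated at 37 °C for 7 days, then Presto blue resazurin read-out. MIC = lowest concentration inhibiting visible growth. Triplicate runs, each in duplicate.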

Staphylococcus aureus [17] = test: Antibacterial activity against methicillin-resistant Staphylococcus aureus NR119 measured after 16 to 18 hrs; format: functional; details: time 16-18 hrs; procedure, shortened: as §1
Staphylococcus aureus [18] = test: Antibacterial activity against methicillin-sensitive Staphylococcus aureus ATCC 29213 measured after 16 to 18 hrs; format: functional; details: time 16-18 hrs; procedure, shortened: as §1
Staphylococcus aureus [19] = test: Antibacterial activity against Staphylococcus aureus ATCC 29213 measured after 16 to 18 hrs; format: functional; details: time 16-18 hrs; procedure, shortened: as §1

SMILES	MIC (Staphylococcus aureus [1])	MIC (Staphylococcus aureus [2])	MIC (Staphylococcus aureus [4])	MIC (Staphylococcus aureus [5])	selectivity ratio [6]	MIC (Acinetobacter baumannii)	MIC (Staphylococcus aureus [8])	MIC (Escherichia coli)	MIC (Staphylococcus aureus [9])	CC50 at 72 h [10]	MIC (Staphylococcus aureus [11])	MIC (Staphylococcus aureus [12])	MIC (Pseudomonas aeruginosa)	MIC (Staphylococcus aureus [13])	MIC (Klebsiella pneumoniae)	MIC (Staphylococcus aureus [14])	MIC (Staphylococcus aureus [15])	MIC (Staphylococcus aureus [17])	MIC (Staphylococcus aureus [18])	MIC (Staphylococcus aureus [19])	also measured
Clc1ccc2[nH]c(-c3ccc(Nc4nc(-c5ccccc5)nc5ccccc45)cc3)nc2c1	8 mg/L (≈ 17.9 µM)	8 mg/L (≈ 17.9 µM)	4 mg/L (≈ 8.93 µM)	8 mg/L (≈ 17.9 µM)	12.5	> 64 mg/L	16 mg/L (≈ 35.7 µM)	> 64 mg/L	8 mg/L (≈ 17.9 µM)	100 mg/L (≈ 223 µM)	8 mg/L (≈ 17.9 µM)	16 mg/L (≈ 35.7 µM)	> 64 mg/L	4 mg/L (≈ 8.93 µM)	> 64 mg/L	8 mg/L (≈ 17.9 µM)	8 mg/L (≈ 17.9 µM)	8 mg/L (≈ 17.9 µM)	8 mg/L (≈ 17.9 µM)	8 mg/L (≈ 17.9 µM)	MIC [3]: > 64 mg/L; MIC [7]: 32 mg/L (≈ 71.4 µM); MIC (Mycobacteroides chelonae): 32 mg/L (≈ 71.4 µM); MIC [16]: 32 mg/L (≈ 71.4 µM)
c1ccc(-c2nc(Nc3ccc(-c4nc5ccccc5[nH]4)cc3)c3ccccc3n2)cc1	8 mg/L (≈ 19.3 µM)	16 mg/L (≈ 38.7 µM)	8 mg/L (≈ 19.3 µM)	32 mg/L (≈ 77.4 µM)	10	> 64 mg/L	16 mg/L (≈ 38.7 µM)	> 64 mg/L	16 mg/L (≈ 38.7 µM)	80 mg/L (≈ 193 µM)	8 mg/L (≈ 19.3 µM)	16 mg/L (≈ 38.7 µM)	> 64 mg/L	4 mg/L (≈ 9.67 µM)	> 64 mg/L	8 mg/L (≈ 19.3 µM)	32 mg/L (≈ 77.4 µM)	8 mg/L (≈ 19.3 µM)	8 mg/L (≈ 19.3 µM)	8 mg/L (≈ 19.3 µM)	MIC [3]: > 64 mg/L; MIC [7]: > 64 mg/L; MIC (Mycobacteroides chelonae): > 64 mg/L; MIC [16]: > 64 mg/L
Clc1ccc(-c2nc(Nc3ccc(-c4nc5ccccc5[nH]4)cc3)c3ccccc3n2)cc1	16 mg/L (≈ 35.7 µM)	8 mg/L (≈ 17.9 µM)	4 mg/L (≈ 8.93 µM)	8 mg/L (≈ 17.9 µM)	12.5	> 64 mg/L	8 mg/L (≈ 17.9 µM)	> 64 mg/L	8 mg/L (≈ 17.9 µM)	50 mg/L (≈ 112 µM)	8 mg/L (≈ 17.9 µM)	8 mg/L (≈ 17.9 µM)	> 64 mg/L	8 mg/L (≈ 17.9 µM)	> 64 mg/L	8 mg/L (≈ 17.9 µM)	4 mg/L (≈ 8.93 µM)	32 mg/L (≈ 71.4 µM)	8 mg/L (≈ 17.9 µM)	4 mg/L (≈ 8.93 µM)	
Fc1ccc2[nH]c(-c3ccc(Nc4nc(-c5ccc(Cl)cc5)nc5ccccc45)cc3)nc2c1	4 mg/L (≈ 8.59 µM)	4 mg/L (≈ 8.59 µM)	4 mg/L (≈ 8.59 µM)	4 mg/L (≈ 8.59 µM)	12.5	> 64 mg/L	8 mg/L (≈ 17.2 µM)	> 64 mg/L	4 mg/L (≈ 8.59 µM)	50 mg/L (≈ 107 µM)	2 mg/L (≈ 4.29 µM)	8 mg/L (≈ 17.2 µM)	> 64 mg/L	8 mg/L (≈ 17.2 µM)	> 64 mg/L	4 mg/L (≈ 8.59 µM)	2 mg/L (≈ 4.29 µM)	4 mg/L (≈ 8.59 µM)	4 mg/L (≈ 8.59 µM)	4 mg/L (≈ 8.59 µM)	

From ChEMBL document CHEMBL4706624, “Synthesis and evaluation of new quinazoline-benzimidazole hybrids as potent anti-microbial agents against multidrug resistant Staphylococcus aureus and Mycobacterium tuberculosis” (Eur J Med Chem, 2021)
